The results in this text go back to ChEMBL document CHEMBL1155998, “Design and synthesis of piperazinylpyrimidinones as novel selective 5-HT(2C) agonists” (Bioorg Med Chem Lett, 2009).

The target of series [1] is D(3) dopamine receptor (Homo sapiens) (UniProt P35462). The series is described as follows: Binding affinity to dopamine D3 receptor.
Series [2] in a line: Binding affinity to calcium ion channel at L-verapamil site.
For series [3], the target named is Beta-2 adrenergic receptor (Homo sapiens) (UniProt P07550). In words: Binding affinity to beta2 receptor.
The nature of series [4]: Ratio of drug level in CSF to free plasma in iv dosed dog. The following applies: in vivo. It counts as ADME, organism-based, Canis lupus familiaris.
Series [5] addresses 5-hydroxytryptamine receptor 2B (Homo sapiens, UniProt P41595). The series is described as follows: Agonist activity at human recombinant 5HT2B receptor transfected in CHO K1 cells assessed as calcium mobilisation by FLIPR assay. It counts as functional, cell-based. (In general: Calcium flux is commonly read through the fluorescence of an indicator in the cells.)
In series [6] the target is 5-hydroxytryptamine receptor 1B (Homo sapiens) (UniProt P28222). In words: Binding affinity to 5HT1B receptor.
Series [7] addresses 5-hydroxytryptamine receptor 2A (Homo sapiens, UniProt P28223). The series is described as follows: Agonist activity at human recombinant 5HT2A receptor transfected in CHO K1 cells assessed as calcium mobilisation by FLIPR assay. It counts as functional, cell-based.
The target of series [8] is Voltage-gated inwardly rectifying potassium channel KCNH2 (Homo sapiens, UniProt Q12809). The series is described as follows: Binding affinity to human ERG.
For series [9], the target named is Muscarinic acetylcholine receptor M3 (Homo sapiens) (UniProt P20309). In words: Binding affinity to M3 receptor.
Series [10] deals with Canis familiaris. The series is described as follows: Free plasma concentration in iv dosed dog. The following applies: in vivo. It counts as ADME, organism-based, Canis lupus familiaris. The gist of the method:
(§1)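 Anaesthetised dogs, two animals, in a urethral function model. Compound was given by intravenous infusion. Peak urethral pressure was recorded as % increase, alongside measured free plasma concentrations.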

For series [11], the target named is 5-hydroxytryptamine receptor 4 (Homo sapiens) (UniProt Q13639). In words: Binding affinity to 5HT4E receptor.
For series [12], the system named is Canis familiaris. The series is described as follows: Increase of urethral pressure in iv dosed dog. It counts as functional, Canis lupus familiaris, Urethra. The gist of the method:
as §1

The term EC50 denotes the concentration that produces a half-maximal response. The Ki is the equilibrium dissociation constant of an inhibitor or competing ligand from its target.

Muscarinic acetylcholine receptor M3 (Homo sapiens), sequence (P20309 whole entry, looked up): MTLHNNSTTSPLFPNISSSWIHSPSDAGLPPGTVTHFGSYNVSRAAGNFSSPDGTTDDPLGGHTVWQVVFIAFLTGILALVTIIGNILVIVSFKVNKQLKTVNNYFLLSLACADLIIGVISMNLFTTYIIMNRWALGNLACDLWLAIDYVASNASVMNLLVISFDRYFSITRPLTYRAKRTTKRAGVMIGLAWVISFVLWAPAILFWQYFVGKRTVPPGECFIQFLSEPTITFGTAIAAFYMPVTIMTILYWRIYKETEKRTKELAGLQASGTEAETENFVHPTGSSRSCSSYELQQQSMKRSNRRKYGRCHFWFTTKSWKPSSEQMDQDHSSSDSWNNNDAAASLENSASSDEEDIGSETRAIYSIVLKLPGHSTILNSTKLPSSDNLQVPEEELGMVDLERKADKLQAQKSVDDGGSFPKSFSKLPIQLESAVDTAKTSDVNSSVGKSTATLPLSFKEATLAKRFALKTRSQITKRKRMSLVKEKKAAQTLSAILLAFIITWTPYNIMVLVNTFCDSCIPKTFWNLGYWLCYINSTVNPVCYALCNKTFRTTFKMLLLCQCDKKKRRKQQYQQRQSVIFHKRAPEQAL
5-hydroxytryptamine receptor 1B (Homo sapiens), sequence (P28222 whole entry): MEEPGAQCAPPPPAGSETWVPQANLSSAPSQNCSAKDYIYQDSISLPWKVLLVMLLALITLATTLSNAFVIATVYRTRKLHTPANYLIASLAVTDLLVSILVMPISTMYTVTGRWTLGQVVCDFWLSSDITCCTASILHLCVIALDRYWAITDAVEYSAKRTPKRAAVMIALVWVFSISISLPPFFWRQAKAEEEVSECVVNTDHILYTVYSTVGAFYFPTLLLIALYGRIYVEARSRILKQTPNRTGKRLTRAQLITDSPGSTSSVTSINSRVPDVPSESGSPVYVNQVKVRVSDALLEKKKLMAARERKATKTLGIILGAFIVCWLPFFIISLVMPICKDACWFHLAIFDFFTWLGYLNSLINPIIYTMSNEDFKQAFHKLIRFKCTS
5-hydroxytryptamine receptor 2B, sequence (P41595 whole entry): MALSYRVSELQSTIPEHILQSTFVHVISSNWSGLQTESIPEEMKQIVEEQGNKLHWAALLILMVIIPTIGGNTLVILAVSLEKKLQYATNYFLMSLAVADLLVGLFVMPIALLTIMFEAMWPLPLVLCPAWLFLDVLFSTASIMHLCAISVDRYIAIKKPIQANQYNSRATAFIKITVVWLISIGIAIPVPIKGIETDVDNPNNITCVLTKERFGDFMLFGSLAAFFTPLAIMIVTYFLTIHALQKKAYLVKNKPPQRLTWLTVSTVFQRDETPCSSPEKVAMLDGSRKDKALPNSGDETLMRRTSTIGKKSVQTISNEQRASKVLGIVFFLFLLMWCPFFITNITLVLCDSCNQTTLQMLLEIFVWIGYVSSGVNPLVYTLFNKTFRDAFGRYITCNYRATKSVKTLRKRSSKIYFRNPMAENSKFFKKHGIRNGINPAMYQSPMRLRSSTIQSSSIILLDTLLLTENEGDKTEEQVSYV
5-hydroxytryptamine receptor 4 (Homo sapiens), sequence (Q13639 whole entry): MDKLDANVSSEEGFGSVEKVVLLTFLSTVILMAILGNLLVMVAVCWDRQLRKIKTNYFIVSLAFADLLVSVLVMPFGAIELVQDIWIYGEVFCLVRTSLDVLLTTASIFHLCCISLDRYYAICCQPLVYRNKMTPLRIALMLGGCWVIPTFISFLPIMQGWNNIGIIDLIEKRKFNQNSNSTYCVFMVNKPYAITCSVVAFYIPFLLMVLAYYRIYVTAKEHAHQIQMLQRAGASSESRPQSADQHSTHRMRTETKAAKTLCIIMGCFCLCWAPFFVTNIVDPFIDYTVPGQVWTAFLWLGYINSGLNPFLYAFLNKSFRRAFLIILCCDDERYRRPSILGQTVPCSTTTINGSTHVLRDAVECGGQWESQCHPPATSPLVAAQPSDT
Beta-2 adrenergic receptor (Homo sapiens), sequence (P07550 whole entry, looked up): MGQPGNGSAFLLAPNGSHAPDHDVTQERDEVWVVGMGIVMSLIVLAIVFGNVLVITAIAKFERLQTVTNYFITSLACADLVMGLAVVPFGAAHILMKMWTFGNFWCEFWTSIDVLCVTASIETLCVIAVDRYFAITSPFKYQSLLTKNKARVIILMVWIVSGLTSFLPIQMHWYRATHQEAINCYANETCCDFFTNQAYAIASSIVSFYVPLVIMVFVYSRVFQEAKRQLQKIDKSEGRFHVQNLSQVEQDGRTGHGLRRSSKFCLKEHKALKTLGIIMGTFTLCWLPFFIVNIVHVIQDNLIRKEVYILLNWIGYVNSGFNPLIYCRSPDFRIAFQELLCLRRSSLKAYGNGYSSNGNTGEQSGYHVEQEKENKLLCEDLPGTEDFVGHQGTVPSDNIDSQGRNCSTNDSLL
Voltage-gated inwardly rectifying potassium channel KCNH2, sequence (Q12809 whole entry): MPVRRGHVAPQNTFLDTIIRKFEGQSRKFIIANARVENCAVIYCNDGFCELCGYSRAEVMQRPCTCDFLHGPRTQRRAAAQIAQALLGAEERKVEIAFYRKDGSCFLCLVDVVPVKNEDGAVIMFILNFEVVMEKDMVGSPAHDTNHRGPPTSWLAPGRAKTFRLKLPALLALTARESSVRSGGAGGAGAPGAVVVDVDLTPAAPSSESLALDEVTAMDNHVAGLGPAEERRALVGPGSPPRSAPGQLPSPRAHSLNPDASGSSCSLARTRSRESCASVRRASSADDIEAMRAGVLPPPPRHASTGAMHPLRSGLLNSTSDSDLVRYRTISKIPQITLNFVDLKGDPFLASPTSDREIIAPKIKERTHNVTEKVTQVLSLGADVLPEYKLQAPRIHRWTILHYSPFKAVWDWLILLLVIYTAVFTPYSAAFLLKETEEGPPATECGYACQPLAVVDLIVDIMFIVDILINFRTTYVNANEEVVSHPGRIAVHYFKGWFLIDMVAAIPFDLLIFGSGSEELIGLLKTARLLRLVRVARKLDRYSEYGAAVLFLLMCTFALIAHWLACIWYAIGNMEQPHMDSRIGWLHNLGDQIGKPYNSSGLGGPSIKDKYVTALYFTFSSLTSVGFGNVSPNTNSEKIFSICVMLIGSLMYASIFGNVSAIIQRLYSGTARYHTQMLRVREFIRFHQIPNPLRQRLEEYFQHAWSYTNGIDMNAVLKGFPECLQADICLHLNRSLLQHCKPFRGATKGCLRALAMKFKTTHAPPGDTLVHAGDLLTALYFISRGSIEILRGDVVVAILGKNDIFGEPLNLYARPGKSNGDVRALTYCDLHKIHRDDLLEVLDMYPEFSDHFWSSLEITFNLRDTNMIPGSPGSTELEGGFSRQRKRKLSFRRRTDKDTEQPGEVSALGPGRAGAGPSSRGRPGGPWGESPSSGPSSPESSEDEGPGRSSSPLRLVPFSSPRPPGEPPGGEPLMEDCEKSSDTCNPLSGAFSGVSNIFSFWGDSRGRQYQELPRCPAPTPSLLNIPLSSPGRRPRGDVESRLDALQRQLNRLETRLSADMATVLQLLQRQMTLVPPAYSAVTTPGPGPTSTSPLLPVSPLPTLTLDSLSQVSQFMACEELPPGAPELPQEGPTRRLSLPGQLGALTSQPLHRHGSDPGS
D(3) dopamine receptor (Homo sapiens), sequence (P35462 whole entry): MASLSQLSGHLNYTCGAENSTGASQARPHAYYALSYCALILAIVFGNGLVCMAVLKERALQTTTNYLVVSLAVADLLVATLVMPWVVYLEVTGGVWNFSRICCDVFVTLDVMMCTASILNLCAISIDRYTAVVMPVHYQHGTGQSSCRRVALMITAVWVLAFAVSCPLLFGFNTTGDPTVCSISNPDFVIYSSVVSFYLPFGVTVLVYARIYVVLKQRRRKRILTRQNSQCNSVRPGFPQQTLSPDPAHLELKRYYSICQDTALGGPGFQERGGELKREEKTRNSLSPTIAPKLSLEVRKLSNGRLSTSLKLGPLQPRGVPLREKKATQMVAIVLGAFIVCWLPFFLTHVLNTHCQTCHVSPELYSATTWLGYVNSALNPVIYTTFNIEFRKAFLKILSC
5-hydroxytryptamine receptor 2A, sequence (P28223 whole entry): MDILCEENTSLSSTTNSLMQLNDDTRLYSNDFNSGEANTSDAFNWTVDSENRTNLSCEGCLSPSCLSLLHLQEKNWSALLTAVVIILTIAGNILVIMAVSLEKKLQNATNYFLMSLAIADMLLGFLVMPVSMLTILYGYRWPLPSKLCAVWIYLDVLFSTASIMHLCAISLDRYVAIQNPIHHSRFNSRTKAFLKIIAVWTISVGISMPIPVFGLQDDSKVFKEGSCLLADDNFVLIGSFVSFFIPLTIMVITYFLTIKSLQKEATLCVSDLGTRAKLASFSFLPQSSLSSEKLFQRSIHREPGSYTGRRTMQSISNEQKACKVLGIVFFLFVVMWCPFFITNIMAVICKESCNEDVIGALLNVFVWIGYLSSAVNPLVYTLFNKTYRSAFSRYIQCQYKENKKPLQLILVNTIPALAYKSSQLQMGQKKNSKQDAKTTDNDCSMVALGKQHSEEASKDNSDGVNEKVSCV

For `C[C@@H]1CNCCN1c1cc(=O)n(C)c(COc2ccccc2C(F)(F)F)n1`, the Activity is 480 nM in [1]; more than 1 µM in [2]; more than 1 µM in [3]; 210 nM in series [6]; more than 1 µM in [9]; more than 1 µM in series [11]. This molecule had an Activity in series [12] of 20%. Also, in series [4], the Ratio is 0.34. Moreover, the values for the EC50 in series [5] and in [7] were more than 10 µM and more than 1.5 µM, respectively. The Ki in [8] is more than 13 µM. The same molecule had a Cp in [10] of 19 nM.
